# Results reported in PubChem BioAssay AID588730 (Vanderbilt Specialized Chemistry Center, 2011).
# Active and inactive are the calls of the source.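 How the source made its calls: active means fold shift at most 0.5 or above 2, or agonist peak response under 75 or over 125 percent; inactive means the rest.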
# Biological target: Metabotropic glutamate receptor 6 (Homo sapiens) (UniProt O15303)
# Assay: Fold shift in glutamate response at human mGluR6, Tl+ flux in HEK/GIRK cells, selectivity profiling for mGluR5 PAMs (AID 588730)
# Settings: HEK/GIRK hmGluR6, thallium flux, glutamate CRC fold shift, at 10 µM; for Emax: measured here: glutamate max response with compound
# Method in brief: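 System: HEK/GIRK cells expressing human mGlu6 receptor / Probe or stimulus: glutamate as agonist, 11-point concentration-response curve in thallium buffer / Compound: single test compound dose, 10 µM final, added before agonist / Technique: FluoZin2 thallium flux fluorescence / Measure: fold shift, ratio of control glutamate EC50 to EC50 with compound / Benchmarks: vehicle-treated reference curve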
# Chain of Metabotropic glutamate receptor 6 (Homo sapiens) (O15303 whole entry, looked up): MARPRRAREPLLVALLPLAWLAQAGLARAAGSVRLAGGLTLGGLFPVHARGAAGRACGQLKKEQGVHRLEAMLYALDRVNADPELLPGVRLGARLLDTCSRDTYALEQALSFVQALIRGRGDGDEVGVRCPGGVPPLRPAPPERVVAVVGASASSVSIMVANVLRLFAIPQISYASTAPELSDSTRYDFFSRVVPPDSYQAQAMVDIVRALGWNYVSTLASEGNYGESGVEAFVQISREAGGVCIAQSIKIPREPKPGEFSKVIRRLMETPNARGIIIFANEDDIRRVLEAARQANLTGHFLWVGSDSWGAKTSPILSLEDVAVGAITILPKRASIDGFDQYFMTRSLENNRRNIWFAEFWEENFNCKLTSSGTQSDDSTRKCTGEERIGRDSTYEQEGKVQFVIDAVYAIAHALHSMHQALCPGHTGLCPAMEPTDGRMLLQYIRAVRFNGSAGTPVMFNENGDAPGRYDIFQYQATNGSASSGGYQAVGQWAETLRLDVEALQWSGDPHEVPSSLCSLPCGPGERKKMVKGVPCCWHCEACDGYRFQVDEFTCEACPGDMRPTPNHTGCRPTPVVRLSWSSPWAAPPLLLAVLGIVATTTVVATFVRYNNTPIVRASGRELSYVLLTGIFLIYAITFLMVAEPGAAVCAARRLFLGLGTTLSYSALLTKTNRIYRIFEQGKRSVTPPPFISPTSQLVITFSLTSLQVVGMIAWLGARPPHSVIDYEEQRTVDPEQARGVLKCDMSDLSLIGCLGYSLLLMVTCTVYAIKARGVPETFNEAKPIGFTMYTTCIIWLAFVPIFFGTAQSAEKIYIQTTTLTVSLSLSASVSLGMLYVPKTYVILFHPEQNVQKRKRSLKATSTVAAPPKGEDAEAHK
fold shift,Emax [%],SMILES
1.04 (inactive),93,C[C@@H](NC(=O)c1ccc(C#Cc2cccc(F)c2)cn1)C(C)(C)O
0.98 (inactive),90,CC1(NC(=O)c2ccc(C#Cc3cccc(F)c3)cn2)COC1
